Experimental data pooled from the literature.
Compare with care: the assays were run in different laboratories.
Target: NUAK family SNF1-like kinase 1 (NUAK1, Homo sapiens, UniProt O60285)

CN(c1nccc(-c2cnn3ncccc23)n1)C1CC1 — remaining signal (cell-free assay; 1 µM): 93%
COc1cc(-c2cn(C3CCc4c(F)cccc4N(CC(F)(F)F)C3=O)nn2)ccc1-n1cnc(C)c1 (stereo not shown) — remaining binding (cell-free assay; competition with immobilised ligand; 1 µM): 100%
C=CC(=O)Nc1cc(Nc2nccc(Nc3cc(Cl)c(F)cc3C(C)(C)O)n2)c(OC)cc1N1CC[C@@H](N(C)C)C1 — inhibition (enzyme activity; inhibitor; 1 µM): 17%
Cc1nn(CC(F)(F)F)cc1Nc1ncc(Br)c(NCCCNC(=O)C2CCC2)n1 — remaining activity (enzyme activity; inhibitor; radiometric; 1 µM): 22%
O=C1NC(=O)c2cc(Nc3ccc(F)cc3)c(Nc3ccc(F)cc3)cc21 — remaining signal (cell-free assay; 0.5 µM): 94%
CO[C@H]1CC[C@H](CNc2ccc(S(=O)(=O)NC(=O)c3ccc(N4CCN(CC5=C(c6ccc(Cl)cc6)CC(C)(C)CC5)CC4)cc3Oc3cnc4[nH]ccc4c3)cc2[N+](=O)[O-])CC1 — remaining binding (cell-free assay; competition with immobilised ligand; 1 µM): 100%
COc1cc2c(Nc3ccc(Br)cc3F)ncnc2cc1OCC1CCN(C)CC1 — remaining signal (cell-free assay; 0.5 µM): 92.7%
NS(=O)(=O)c1cc(NC(=O)C2(c3ccccc3Cl)CC2)ccc1Oc1cccc(Cl)c1 — remaining binding (cell-free assay; competition with immobilised ligand; 1 µM): 95%
Cc1ccc(Nc2nccc(N(C)c3ccc4c(C)n(C)nc4c3)n2)cc1S(N)(=O)=O — inhibition (enzyme activity; inhibitor; 10 µM): 76%
CN(C)C1CCN(CC#Cc2nn(C3CCCC3)c3nc(NCc4ccccc4)ncc23)C1 (stereo not shown) — inhibition (enzyme activity; inhibitor; FRET; 10 µM): 48%
Cc1cc(NC(=O)c2cccc3cc(-c4cccc5[nH]nc(N)c45)ccc23)ccc1F — activity vs control (enzyme activity; inhibitor; 0.1 µM): 100%
CC/C(=N\NC(=O)NCc1cccc(O)c1)c1ccc(O)c(C)c1O — inhibition (enzyme activity; inhibitor; 0.1 µM): -2.5%
O=C(NCCCNc1nc(Nc2cccc(NC(=O)N3CCCC3)c2)ncc1Br)C1CCC1 — remaining activity (enzyme activity; inhibitor; radiometric; 1 µM): 0%
CNC(=O)Nc1ccc2c(c1)CC[C@@]21OC(=O)N(CC(=O)N(Cc2ccc(F)cc2)[C@@H](C)C(F)(F)F)C1=O — remaining binding (cell-free assay; competition with immobilised ligand; 1 µM): 94%
NS(=O)(=O)c1ccc(CNc2ccnc(Nc3cccc(CN4CCOCC4)c3)n2)cc1 — remaining activity (enzyme activity; inhibitor; radiometric; 1 µM): 79%
Nc1ncnc2occ(-c3ccc(NC(=O)Nc4cc(C(F)(F)F)ccc4F)cc3)c12 — remaining signal (cell-free assay; inhibitor; 20 µM): 70%
CC(=O)Nc1c(C(C)=O)c(=O)n(C)c2nc(-c3ccc(Cl)cc3Cl)c(-c3ccc(Cl)cc3)cc12 — remaining binding (cell-free assay; competition with immobilised ligand; 1 µM): 100%
O=C(NCCCNc1ccnc(Nc2cccc(NC(=O)N3CCCC3)c2)n1)C1CCC1 — remaining activity (enzyme activity; inhibitor; radiometric; 1 µM): 87%
CO[C@@H](C)c1c(Nc2ccc([C@H](N(C)C(=O)C3CCS(=O)(=O)CC3)C(F)(F)F)cc2)cnc2cc(Cl)nn12 — remaining binding (cell-free assay; competition with immobilised ligand; 1 µM): 98%
CNC(=O)c1cc(Oc2ccc(NC(=O)Nc3ccc(Cl)c(C(F)(F)F)c3)cc2)ccn1 — inhibition (enzyme activity; inhibitor; 0.3 µM): -3%
O=C(NCCCNc1nc(Nc2cccc(CN3CCOCC3)c2)ncc1C1CC1)C1CCC1 — remaining activity (enzyme activity; inhibitor; radiometric; 1 µM): 31%
O=C(Nc1ccc(Oc2ccc(F)cc2)cc1)N1CCc2ncccc2[C@H]1c1ccc(F)cc1 — remaining binding (cell-free assay; competition with immobilised ligand; 1 µM): 92%
Cc1nn(CC(F)(F)F)cc1Nc1ncc(Br)c(NCc2ccc(S(N)(=O)=O)cc2)n1 — remaining activity (enzyme activity; inhibitor; radiometric; 1 µM): 58%
C#Cc1cccc(Nc2ncnc3cc(OCCOC)c(OCCOC)cc23)c1 — remaining signal (cell-free assay; 0.5 µM): 98%
Brc1cnc(Nc2cccc(CN3CCOCC3)c2)nc1NCCc1c[nH]cn1 — remaining activity (enzyme activity; inhibitor; radiometric; 1 µM): 1%
c1ccc(N2CCN(Cc3nc4ccccc4[nH]3)CC2)nc1 — remaining binding (binding; competition with immobilised ligand; 1 µM): 89%
O=C(NCCCNc1nc(Nc2cccc(NC(=O)N3CCCC3)c2)ncc1I)c1cccs1 — remaining activity (enzyme activity; inhibitor; radiometric; 1 µM): 2%
Cc1ccc(NC(=O)c2ccc(C)c(C(F)(F)F)c2)cc1C#Cc1nn(C2CCC(O)CC2)c2ncnc(N)c12 (stereo not shown) — remaining signal (cell-free assay; 10 µM): 108%
